Consider nine compounds from ChEMBL document CHEMBL4680238, “Novel octapeptide-DTX prodrugs targeting MMP-7 as effective agents for the treatment of colorectal cancer with lower systemic toxicity” (Eur J Med Chem, 2020).

As a reminder, the pIC50 is the negative decadic logarithm of the IC50, by convention in mol/L. As usually defined, the half-life is the time in which the quantity being followed falls by half. A lower half-life goes with fast loss.

Molecules are shown by their SMILES. pIC50: −log10 of the molar value. Residues, ends and D or L forms follow the SMILES beside them. *: point of attachment. X2 = CC(=O)O[C@@]12CO[C@@H]1C[C@H](O)[C@@]1(C)C(=O)[C@H](O)C3=C(C)[C@@H](OC(=O)[C@H](OC(=O)OCc4ccc(N*)cc4)[C@@H](NC(=O)OC(C)(C)C(F)(F)F)c4ccccc4)C[C@@](O)([C@@H](OC(=O)c4cccc(F)c4)[C@H]21)C3(C)C; X1 = CC(=O)O[C@@]12CO[C@@H]1C[C@H](O)[C@@]1(C)C(=O)[C@H](O)C3=C(C)[C@@H](OC(=O)[C@H](OC(=O)OCc4ccc(N*)cc4)[C@@H](NC(=O)OC(C)(C)C)c4ccccc4)C[C@@](O)([C@@H](OC(=O)c4ccccc4)[C@H]21)C3(C)C; Fmoc = O=C(OCC1c2ccccc2-c2ccccc21)*

One data set concerns SW-620. The data set is described as follows: Cytotoxicity against human SW-620 cells assessed as reduction in cell viability after 72 hrs by MTT assay. Type of data set: functional, cell-based. The settings on record: SW-620, 72 h. In short, it runs like this:
(§1)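 Cells seeded at 5000/well and precultured 1 day. HCT116 grown in McCoy's 5A + 10% FBS; SW620 and HEK293 in DMEM + 10% FBS; CCD18Co in DMEM + 15% FBS. Compounds from 0.1 M DMSO stocks were tested at 10^-10 to 10^-4 mol/L in sixplicate: HCT116 and HEK293 for 48 h, SW620 and CCD18Co for 72 h, at 37 °C, 5% CO2. MTT (5 mg/mL) added for 4 h, then A570 read; IC50 estimated.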

Another data set deals with CCD-18Co. Description: Cytotoxicity against human CCD-18Co cells assessed as reduction in cell viability after 72 hrs by MTT assay. It counts as cell-based. In short, it runs like this:
as §1
For orientation: Tetrazolium dyes change colour on reduction, which living cells bring about.

The nature of data set [1]: Half life in Sprague-Dawley rat plasma t 50 ug/ml up to 72 hrs by RP-HPLC analysis. The note with it: dose 50 µg/ml. It counts as ADME, cell-free.
Data set [2] in a line: Half life of compound in PBS buffer at pH 7.4 at 50 ug/ml up to 72 hrs by RP-HPLC analysis. Type of data set: physicochemical. The note with it: dose 50 µg/ml.
The next data set concerns HEK293. Description: Cytotoxicity against HEK293 cells assessed as reduction in cell viability after 48 hrs by MTT assay. It counts as cell-based. The settings on record: Homo sapiens, HEK293, 48 h. In short, it runs like this: as §1
The subject of data set [3] is HCT-116. The data set is described as follows: Cytotoxicity against human HCT-116 cells assessed as reduction in cell viability after 48 hrs by MTT assay. The settings on record: HCT-116, 48 h. Type of data set: functional, cell-based. In short, it runs like this: as §1
The subject of data set [4] is HCT-116. Description: Antitumour activity against human HCT-116 cells xenografted in BALB/c nude mouse assessed as tumour growth inhibition at 5 mg/kg, ip administered once for every 7 days for 14 days relative to control. The settings on record: HCT-116, ip, 336 h, time 14 day, read-out: TGI. Type of data set: functional. In short, it runs like this: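 Male BALB/c nude mice received s.c. HCT116 cells (2 × 10^6 in 0.2 mL PBS). Once tumours reached 100-200 mm3, mice were randomized into groups of six. Dosing was ip, 0.1 mL/10 g, once every 7 days, in DMSO 0.5%/castor oil 5%/ethanol 5%/saline 89.5%; vehicle controls got solvent. Caliper volume V = L×W²×0.52 read every 2-3 days. Tumours excised and weighed on day 14.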

With `CC[C@H](C)[C@H](NC(=O)CNC(=O)[C@H](CCSC)NC(=O)[C@@H]1CCCN1C(=O)CNC(C)=O)C(=O)N[C@@H](C)C(=O)NCC(=O)N[C@@H](CCC(N)=O)C(=O)N[C@@H](CC(C)C)C(=O)Nc1ccc(COC(=O)O[C@@H](C(=O)O[C@H]2C[C@@]3(O)[C@@H](OC(=O)c4ccccc4)[C@@H]4[C@]5(OC(C)=O)CO[C@@H]5C[C@H](O)[C@@]4(C)C(=O)[C@H](O)C(=C2C)C3(C)C)[C@@H](NC(=O)OC(C)(C)C)c2ccccc2)cc1` (Ac-GPMGIAGQL-X1), the pIC50 with SW-620 was 5.94; in the data set on CCD-18Co, below 3.70; in the data set with HEK293 it was 4.96; in the data set on HCT-116 [3], 8.14. The half-life at 50 ug/ml is 23.9 h in data set [1] and above 72 h in data set [2].
On to `CC[C@H](C)[C@H](NC(=O)CNC(=O)[C@H](CCSC)NC(=O)[C@@H]1CCCN1C(=O)CNC(C)=O)C(=O)N[C@@H](C)C(=O)NCC(=O)N[C@@H](CCC(N)=O)C(=O)N[C@@H](CC(C)C)C(=O)Nc1ccc(COC(=O)O[C@@H](C(=O)O[C@H]2C[C@@]3(O)[C@@H](OC(=O)c4cccc(F)c4)[C@@H]4[C@]5(OC(C)=O)CO[C@@H]5C[C@H](O)[C@@]4(C)C(=O)[C@H](O)C(=C2C)C3(C)C)[C@@H](NC(=O)OC(C)(C)C(F)(F)F)c2ccccc2)cc1` (Ac-GPMGIAGQL-X2), for which the pIC50 was below 3.70 in the data set on SW-620, below 3.70 in the data set with CCD-18Co, 4.67 in the data set with HEK293 and 7.68 in the data set on HCT-116 [3]. For the same compound, the half-life at 50 ug/ml in data set [1] was 24 h; in data set [2] it was above 72 h.
`CC[C@H](C)[C@H](NC(=O)[C@H](C)NC(=O)[C@H](CCC(N)=O)NC(=O)[C@@H]1CCCN1C(=O)CNC(C)=O)C(=O)N[C@@H](C)C(=O)NCC(=O)N[C@@H](CCC(N)=O)C(=O)N[C@@H](CC(C)C)C(=O)Nc1ccc(COC(=O)O[C@@H](C(=O)O[C@H]2C[C@@]3(O)[C@@H](OC(=O)c4ccccc4)[C@@H]4[C@]5(OC(C)=O)CO[C@@H]5C[C@H](O)[C@@]4(C)C(=O)[C@H](O)C(=C2C)C3(C)C)[C@@H](NC(=O)OC(C)(C)C)c2ccccc2)cc1` (Ac-GPQAIAGQL-X1): the negative logarithm of the IC50 (pIC50) in the data set with SW-620 is below 3.70; with CCD-18Co, below 3.70; in the data set with HEK293, 3.97; in the data set with HCT-116 [3], 7.95. The half-life at 50 ug/ml was 12 h in data set [1] and above 72 h in data set [2].
`CC[C@H](C)[C@H](NC(=O)[C@H](C)NC(=O)[C@H](CCC(N)=O)NC(=O)[C@@H]1CCCN1C(=O)CNC(C)=O)C(=O)N[C@@H](C)C(=O)NCC(=O)N[C@@H](CCC(N)=O)C(=O)N[C@@H](CC(C)C)C(=O)Nc1ccc(COC(=O)O[C@@H](C(=O)O[C@H]2C[C@@]3(O)[C@@H](OC(=O)c4cccc(F)c4)[C@@H]4[C@]5(OC(C)=O)CO[C@@H]5C[C@H](O)[C@@]4(C)C(=O)[C@H](O)C(=C2C)C3(C)C)[C@@H](NC(=O)OC(C)(C)C(F)(F)F)c2ccccc2)cc1` (Ac-GPQAIAGQL-X2): the pIC50 was 6.19 in the data set on SW-620, below 3.70 in the data set on CCD-18Co, 4.03 with HEK293 and 8.27 in the data set on HCT-116 [3]. The half-life at 50 ug/ml in data set [1] was 24 h; in data set [2] it was above 72 h.
Consider `CC(=O)NCC(=O)N1CCC[C@H]1C(=O)N[C@@H](CCC(N)=O)C(=O)NCC(=O)N[C@@H](CC(C)C)C(=O)N[C@@H](C)C(=O)NCC(=O)N[C@@H](CCC(N)=O)C(=O)N[C@@H](CC(C)C)C(=O)Nc1ccc(COC(=O)O[C@@H](C(=O)O[C@H]2C[C@@]3(O)[C@@H](OC(=O)c4ccccc4)[C@@H]4[C@]5(OC(C)=O)CO[C@@H]5C[C@H](O)[C@@]4(C)C(=O)[C@H](O)C(=C2C)C3(C)C)[C@@H](NC(=O)OC(C)(C)C)c2ccccc2)cc1` (Ac-GPQGLAGQL-X1), for which the pIC50 was 4.66 with SW-620, below 3.70 with CCD-18Co, 3.78 with HEK293 and 8.28 in the data set with HCT-116 [3]. The half-life at 50 ug/ml was 14 h in data set [1] and 35.1 h in data set [2].
For the compound `CC(=O)NCC(=O)N1CCC[C@H]1C(=O)N[C@@H](CCC(N)=O)C(=O)NCC(=O)N[C@@H](CC(C)C)C(=O)N[C@@H](C)C(=O)NCC(=O)N[C@@H](CCC(N)=O)C(=O)N[C@@H](CC(C)C)C(=O)Nc1ccc(COC(=O)O[C@@H](C(=O)O[C@H]2C[C@@]3(O)[C@@H](OC(=O)c4cccc(F)c4)[C@@H]4[C@]5(OC(C)=O)CO[C@@H]5C[C@H](O)[C@@]4(C)C(=O)[C@H](O)C(=C2C)C3(C)C)[C@@H](NC(=O)OC(C)(C)C(F)(F)F)c2ccccc2)cc1` (Ac-GPQGLAGQL-X2), the negative logarithm of the IC50 (pIC50) in the data set with SW-620 is below 3.70; in the data set with CCD-18Co, below 3.70; in the data set on HEK293, 5.21; in the data set on HCT-116 [3], 7.59. In addition, the half-life at 50 ug/ml in data set [1] is 24.1 h; in data set [2], 48.3 h.
Turning to `CC[C@H](C)[C@H](NC(=O)CNC(=O)[C@H](CC(C)C)NC(=O)[C@@H]1CCCN1C(=O)CNC(=O)OCC1c2ccccc2-c2ccccc21)C(=O)N[C@@H](C)C(=O)NCC(=O)N[C@@H](CCC(N)=O)C(=O)N[C@@H](CC(C)C)C(=O)Nc1ccc(COC(=O)O[C@@H](C(=O)O[C@H]2C[C@@]3(O)[C@@H](OC(=O)c4ccccc4)[C@@H]4[C@]5(OC(C)=O)CO[C@@H]5C[C@H](O)[C@@]4(C)C(=O)[C@H](O)C(=C2C)C3(C)C)[C@@H](NC(=O)OC(C)(C)C)c2ccccc2)cc1` (Fmoc-GPLGIAGQL-X1), the pIC50 was 6.00 with SW-620, below 3.70 with CCD-18Co, 4.82 in the data set with HEK293 and 8.01 in the data set with HCT-116 [3]. The half-life at 50 ug/ml in data set [1] is 35.9 h; in data set [2], above 72 h.
In the case of `CC[C@H](C)[C@H](NC(=O)CNC(=O)[C@H](CC(C)C)NC(=O)[C@@H]1CCCN1C(=O)CNC(=O)OCC1c2ccccc2-c2ccccc21)C(=O)N[C@@H](C)C(=O)NCC(=O)N[C@@H](CCC(N)=O)C(=O)N[C@@H](CC(C)C)C(=O)Nc1ccc(COC(=O)O[C@@H](C(=O)O[C@H]2C[C@@]3(O)[C@@H](OC(=O)c4cccc(F)c4)[C@@H]4[C@]5(OC(C)=O)CO[C@@H]5C[C@H](O)[C@@]4(C)C(=O)[C@H](O)C(=C2C)C3(C)C)[C@@H](NC(=O)OC(C)(C)C(F)(F)F)c2ccccc2)cc1` (Fmoc-GPLGIAGQL-X2), the pIC50 is 6.68 in the data set on SW-620, below 3.70 with CCD-18Co, 4.42 in the data set on HEK293 and 6.36 in the data set on HCT-116 [3]. The values for the half-life at 50 ug/ml in data set [1] and in data set [2] were 47.8 h and above 72 h, respectively.
As to `O=c1[nH]cc(F)c(=O)[nH]1` [FLUOROURACIL], the negative logarithm of the IC50 (pIC50) with SW-620 was 5.16; with CCD-18Co, below 3.70; in the data set on HEK293 it was 4.10; in the data set on HCT-116 [3] it was 4.58. In addition, the inhibition in vivo at 5 mg/kg in the data set on HCT-116 [4] stood at 11.4%.
